Screens deposited in PubChem BioAssay by several laboratories.
TAAR1 agonist: human TAAR1 agonism; Q96RJ0; CHO RD-HGA16 TAAR1, Fluo-8 calcium fluorescence; vehicle wells 0%, saturating PEA agonist 100%; activation, % at 3 µM; 360,000 tested, 0.99% active; AID 624467;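 active = activation above the mean activation of all test compounds in the run plus 3 SD, cut at about 38% in these data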
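test system = CHO RD-HGA16 cells carrying human TAAR1 plus Gα16 | schedule = 17-24 h seeding, 75 min 37 °C dye, 30 min RT | compound dosing = 3 µM single concentration | control set = DMSO and PEA EC100 | replicates = n 1 | signal = Fluo-8 fluorescence, 5 s baseline then 140 s kinetic read | measure = percent activation vs PEA EC100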
CRFR2-BP antag: antagonists of CRF-binding protein/CRF-R2 receptor complex | 350,000 tested, 0.59% active | inhibition, % at 11.8 µM | HEK293 CRF-R2/CRF-BP, CRF-induced calcium fluorescence | AID 588475;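 active = inhibition of the ligand-induced calcium signal above about 50% at the single tested concentration, limit read from the data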
TMEM16A inh: blocks the mouse calcium-activated chloride channel TMEM16A. normalized B-score (activity score, 25-100; higher = stronger inhibition) at 10 µM. 310,000 tested, 1.2% active. Q8BHY3. HEK293 TMEM16A/YFP iodide influx fluorescence, ionomycin;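 active = ratio plate-corrected score three or more library SD toward inhibition, starting fluorescence score within five deviations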;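 also: score derived from kinetic fluorescence span divided by baseline fluorescence per well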
Target sequence (Q8BHY3 whole entry, looked up): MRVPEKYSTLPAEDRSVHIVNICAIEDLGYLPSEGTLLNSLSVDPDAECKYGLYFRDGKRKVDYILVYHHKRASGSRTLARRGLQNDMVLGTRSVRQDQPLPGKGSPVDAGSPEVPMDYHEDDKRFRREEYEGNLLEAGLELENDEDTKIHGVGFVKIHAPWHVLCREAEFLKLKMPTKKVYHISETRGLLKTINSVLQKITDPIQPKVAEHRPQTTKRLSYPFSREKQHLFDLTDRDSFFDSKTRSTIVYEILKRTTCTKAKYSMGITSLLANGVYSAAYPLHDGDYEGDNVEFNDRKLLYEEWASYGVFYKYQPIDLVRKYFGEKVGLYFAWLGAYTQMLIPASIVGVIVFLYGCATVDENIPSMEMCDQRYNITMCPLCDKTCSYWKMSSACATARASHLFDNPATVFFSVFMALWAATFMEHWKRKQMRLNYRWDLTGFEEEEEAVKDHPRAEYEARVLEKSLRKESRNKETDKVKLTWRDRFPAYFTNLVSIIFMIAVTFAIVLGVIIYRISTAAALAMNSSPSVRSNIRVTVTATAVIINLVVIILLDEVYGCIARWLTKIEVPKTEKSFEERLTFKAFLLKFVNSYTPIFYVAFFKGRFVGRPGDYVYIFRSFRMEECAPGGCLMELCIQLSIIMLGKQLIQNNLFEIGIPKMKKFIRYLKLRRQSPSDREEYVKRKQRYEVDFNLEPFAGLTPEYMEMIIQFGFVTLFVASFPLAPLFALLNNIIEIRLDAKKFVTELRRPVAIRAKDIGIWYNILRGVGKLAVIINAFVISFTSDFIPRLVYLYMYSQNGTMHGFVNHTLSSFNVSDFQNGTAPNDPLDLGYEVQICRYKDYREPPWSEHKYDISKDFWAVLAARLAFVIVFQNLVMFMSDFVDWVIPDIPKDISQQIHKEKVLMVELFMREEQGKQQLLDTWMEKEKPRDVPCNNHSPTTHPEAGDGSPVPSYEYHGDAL
CRFR2-BP ag: agonists of human CRF-binding protein/CRF-R2 receptor complex; HEK293 CRF-R2/CRF-BP, calcium dye fluorescence (FLIPR); percent of saturating CRF peptide response; activation, % at 13.2 µM; 350,000 tested, 0.46% active; AID 588473;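 active = activation of at least 50%, plus an integration ratio under a set limit after plate pattern correction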;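 also: plate controls were neutral control wells without compound for no effect and CRF at EC100 for full effect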
TMEM16A act: activators or potentiators of mouse TMEM16A chloride channel; Q8BHY3; HEK293 TMEM16A/YFP-H148Q/I152L, iodide quench fluorescence; stronger effect = lower value; B-score at 10 µM; 340,000 tested, 0.3% active; AID 623877;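 active = fluorescence-ratio B-score plate-corrected deviation score at least 3 library SD below zero, with starting fluorescence score within 5 deviations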;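 also: channel opened by trigger with iodide after compound preincubation; score built on the fluorescence ratio of max minus min over baseline; more negative score means more quench and so TMEM16A activation or potentiation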
TAAR1 antagonist: antagonists of human TAAR1; CHO RD-HGA16 TAAR1, Fluo-8 calcium fluorescence, antagonist; Q96RJ0; inhibition, % at 3 µM; 360,000 tested, 1.5% active;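 active = inhibition above a per-plate cutoff, the mean inhibition of test compounds on that plate plus 3 SD, cut at about 49% in these data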;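 also: 0% = DMSO plus EC80 beta-PEA response and 100% = DMSO alone without agonist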
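Test system: RD-HGA16 CHO cells with stable hTAAR1 and Gα16 / Probe or stimulus: EC80 β-phenethylamine stimulus / Times: seeding 17-24 h prior, 75-min 37 °C, 30-min RT dye loading / Detection: Fluo-8 calcium-sensitive fluorescence / Read-out basis: % inhibition scaled between DMSO and EC80 PEA controls / Repeats: singlicate, one well per test compound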
* = called active by the depositor; i = inactive; . = no result shown. Hits are enriched below; roughly 3.9% of the tested compounds scored in any of these assays.

SMILES	TAAR1 agonist	CRFR2-BP antag	TMEM16A inh	CRFR2-BP ag	TMEM16A act	TAAR1 antagonist
O=c1[nH]c2ccc(Cl)cc2[nH]1	2	109*	.	2	i	-6
O=C(Nc1nc(-c2ccccc2)cs1)C1CCCO1 (configuration not stated)	10	9	i	-1	i	-1
O=c1c2ccccc2nc2n1C(CBr)CN2 (configuration not stated)	2	65*	i	-1	i	1
CCC(C)NC(=O)c1cc(-c2cccs2)nc2ccccc12 (configuration not stated)	10	-10	i	-1	i	14
COc1ccccc1NC(=O)c1csc(-n2nc(C)cc2C(F)(F)F)n1	2	-17	i	6	-4.7*	-9
O=C1c2cccc3c([N+](=O)[O-])ccc(c23)C(=O)N1c1ccc(Cl)cn1	2	91*	i	19	i	71*
C=C1CCC[C@]2(C)C[C@H]3OC(=O)C(CNC(C)(CO)CO)[C@H]3CC12 (some centres not stated)	4	86*	i	0	i	-14
O=C(Nc1ccccc1)c1cc(C2CCCCN2C(=O)CCc2ccccc2)on1 (configuration not stated)	6	.	.	.	.	3
C[C@H](CCC(=O)OCc1cn(CC(=O)c2ccc(O)cc2)nn1)C1CC[C@H]2[C@@H]3CC[C@@H]4C[C@H](O)CC[C@]4(C)[C@H]3C[C@H](O)[C@]12C (some centres not stated)	11	-7	.	1	.	53*
CCc1ccc(CN2CCC(n3nccc3NC(=O)Cc3ccccc3)CC2)o1	2	0	i	0	i	-19
CC(C)c1cc(C(=O)OCC(=O)NC2CCS(=O)(=O)C2)c(O)c(C(C)C)c1 (configuration not stated)	1	4	.	-2	.	-11
Cc1ccc(NC(=O)COC(=O)[C@@H]2CC(O)CN2S(=O)(=O)c2ccc3c(c2)OCCO3)cc1 (some centres not stated)	3	-33	.	2	i	4
COC(=O)C1=C(C)N(Cc2ccc(C(F)(F)F)cc2)C(=NCc2ccc(C(F)(F)F)cc2)NC1c1ccccc1 (configuration not stated)	11	.	.	.	.	8
CS(=O)(=O)N1CCc2cc(S(=O)(=O)Nc3ccc4oc5c(c4c3)CCCC5)ccc21	19	-25	25*	0	i	21
O=C1COc2ccccc2N1Cc1c(F)cccc1Cl	-3	-13	i	-1	i	1
O=C(c1ccc(F)cc1)C1CCN(CCn2c(=S)[nH]c3ccccc3c2=O)CC1	.	.	i	.	.	.
CCCCOc1ccc(S(=O)(=O)n2c(C)nc3ccccc32)cc1	-1	-5	25*	-1	i	-9
CC(OC(=O)c1ccccc1NS(=O)(=O)c1cccc(C(F)(F)F)c1)C(=O)N(C)Cc1ccccc1 (configuration not stated)	2	-6	100*	4	i	18
CCN(CCn1cccn1)Cc1cn[nH]c1-c1cccc2ccccc12	-2	17	i	-1	-6.2*	-11
COc1ccc(-c2cc(-c3nnc(COC(=O)C4CC4)o3)c3ccccc3n2)cc1OC	9	10	i	0	i	52*
O=C1c2ccccc2C(=O)N1c1ncc(Cc2ccc(Cl)cc2)s1	12	-8	i	208*	i	-16
CCOC(=O)c1nc2ccc(C)cc2c2c1C1CC(c3c(Cl)cccc31)N2C(=O)OCc1ccccc1 (configuration not stated)	1	17	.	0	.	-15
CC(=O)N1c2ccc(S(=O)(=O)N3CCC(C(=O)Nc4cccc(Cl)c4)CC3)cc2CC1C (configuration not stated)	16	3	i	0	i	-2
COc1cc(C(O)c2nc(-c3cccc(C(C)C)c3)cs2)ccc1F (configuration not stated)	0	.	.	.	.	23
Cc1[nH]n(CCC#N)c(=O)c1CC(=O)N1CCN(c2ccccc2)CC1	12	60*	i	1	i	5
SMILES	TAAR1 agonist	CRFR2-BP antag	TMEM16A inh	CRFR2-BP ag	TMEM16A act	TAAR1 antagonist
CN(C)c1ccc(N=Nc2ccccc2C(=O)OCC(=O)N(C)c2ccccc2)cc1	17	-3	i	9	i	62*
COc1cc(NC(=O)c2cc3cccc(OC)c3o2)cc(C(=O)Nc2cccc(C(F)(F)F)c2)c1	21	4	i	-2	i	87*
COc1ccc(CNC(=O)CCCNC(=O)c2ccc(Cl)cc2)cc1OC	-1	7	i	-4	i	4
O=C(C[C@H]1C/C=C\CC[C@H](Cc2ccc(F)cc2)C(=O)O[C@H](c2ccccc2)CNC1=O)N[C@H](CO)Cc1ccccc1	12	-13	.	1	.	55*
O=C(/C=C/c1ccccc1)Nc1nc(-c2ccncc2)cs1	3	22	i	1	i	50*
CCCNC(=O)c1cc(C2CCCCN2C(=O)c2cccs2)on1 (configuration not stated)	-1	.	.	.	.	-6
COc1ccc2[nH]c(=O)c(CN(Cc3cccs3)S(=O)(=O)c3c(C)ccc4nsnc34)cc2c1	30	-16	i	0	i	55*
COc1ccccc1NC(=O)C1=C(C)Nc2nnnn2C1c1cc(Br)ccc1OC (configuration not stated)	48*	-33	i	7	i	0
CCOc1cc(S(=O)(=O)n2ccnc2)ccc1Cl	0	15	i	0	i	-2
O=[N+]([O-])c1ccc(NC(=S)N2CCc3ccccc32)cc1	-1	-5	100*	3	i	-5
CC(=O)NC(C(=O)N1CCC(c2nc3ccccc3s2)CC1)C(C)C (configuration not stated)	1	8	i	0	i	-10
Nc1nc(Sc2ccc([N+](=O)[O-])c3nonc23)c2[nH]cnc2n1	6	-47	.	9	-6*	4
CC(C)N1CC=C2C(C#N)=C(N)C(C#N)(C#N)C(c3ccccc3)C2C1 (configuration not stated)	12	-27	i	90*	i	6
CCCSc1sc(C(=O)OC)c(-c2cccs2)c1C#N	3	12	i	-1	i	15
COc1ccc(-c2cc(C(=O)NCC3CCCO3)c3ccccc3n2)cc1 (configuration not stated)	8	-1	i	-2	i	11
CC(=O)Nc1cncc(-c2ccccc2F)n1	3	.	.	.	.	-1
O=C(CCCC(=O)Nc1ccc(Br)cc1)N/N=C/c1ccccc1	36	-5	i	0	i	0
O=C(Nc1ncc(Br)s1)C(Cc1ccccc1)n1cccc1 (configuration not stated)	1	-63	100*	4	i	-10
O=C(/C=C/c1cccc([N+](=O)[O-])c1)c1ccc([N+](=O)[O-])o1	50*	-17	i	6	i	68*
